Hits are enriched below; roughly 2.6% of the tested compounds scored in any of these assays.
SENP8 block-1: SENP8 protease inhibition; Q96LD8; purified SENP8, Z-RLRGG-aminoluciferin cleavage, luminescence; inhibition, % at 10 µM; actives 1.2% (n = 330,000); AID 2540; in the data active means inhibition above about 50%
Target sequence (Q96LD8 whole entry, looked up): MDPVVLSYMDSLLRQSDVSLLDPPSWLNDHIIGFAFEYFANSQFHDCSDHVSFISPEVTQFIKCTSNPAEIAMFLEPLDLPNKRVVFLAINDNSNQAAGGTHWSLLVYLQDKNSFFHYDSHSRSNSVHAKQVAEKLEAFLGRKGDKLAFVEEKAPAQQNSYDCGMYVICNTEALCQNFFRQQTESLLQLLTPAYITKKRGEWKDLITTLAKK
SENP8 block-2: blocks human SENP8 cleavage of Nedd8 substrate; recombinant SENP8, Nedd8 substrate fluorescence; actives 0.64% (n = 360,000); AID 602440; inhibition, % at 20 µM; Q96LD8; in the data active means inhibition mostly above about 40%, no sharp cut-off; inactive means mostly below about 27%
SENP6 inh: inhibitors of human SENP6 protease; actives 1.8% (n = 330,000); Recombinant SENP6 catalytic domain, aminoluciferin luminescence; inhibition, % at 10 µM; Q9GZR1; AID 2599;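 active means inhibition above about 50% at the single tested dose, limit read from the data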;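 further: plate controls were DMSO wells with enzyme for no effect and DMSO wells lacking enzyme for full effect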
SENP1 FRET inh: SENP1 (human) catalytic domain inhibition; actives 0.21% (n = 360,000); recombinant SENP1 catalytic domain, CyPet-SUMO1-YPet FRET cleavage; Q9P0U3; inhibition, % at 10 µM;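 active means inhibition at least 30% at 10 µM, raw YFP signal under a set limit, fluorescence ratio 0.5 to 1.5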;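 further: 0% = enzyme with DMSO and 100% = no enzyme wells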
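Assay system: hSENP1 catalytic domain, recombinant. Amount: SENP1 enzyme, 20 pM final. Schedule: 50 min reaction, RT, dark. Technique: FRET, CFP and YFP emission. Control set: no-enzyme wells low, DMSO-plus-enzyme wells high control.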
SENP7 inh: SENP7 protease inhibition; actives 1.5% (n = 330,000); AID 434973; inhibition, % at 5 µM; recombinant SENP7, Z-RLRGG-aminoluciferin luminescence, 40 min;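 active means inhibition above about 50% at the single test dose, limit read from the data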;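 further: plate controls were DMSO with enzyme for no effect and no enzyme buffer wells for full effect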
Platelet DG rel: platelet dense granule release activity; inhibition, %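 (compounds screened at 7.5 µM in platelet-rich plasma)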; actives 0.22% (n = 300,000); AID 1663; human platelet-rich plasma, SFLLRN dense granule ATP release, luminescence;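 active means mean replicate score, as percent of positive control, at or above 50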
SENP8 confirm: human SENP8 inhibition, confirmed. inhibition, % at 12.5 µM. Recombinant SENP8, Z-RLRGG-aminoluciferin luminescence, 60 min. actives 40% (n = 6,200). shares compounds with SENP7 inh;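 active means mean inhibition across replicates above about 50%, limit read from the data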
SENP6 confirm: human SENP6 inhibition, confirmed; shares compounds with SENP7 inh; recombinant SENP6, Z-RLRGG-aminoluciferin luminescence; inhibition, % at 12.5 µM; actives 58% (n = 6,200); AID 488915
SENP7 conf: confirmation of human SENP7 protease inhibitors; recombinant SENP7, Z-RLRGG-aminoluciferin luminescence, 40 min; AID 488917; shares compounds with SENP7 inh; actives 69% (n = 6,200); inhibition, % at 12.5 µM
Casp3 select: inhibits human caspase-3 in SENP selectivity test; shares compounds with SENP7 inh; purified caspase-3, Z-DEVD-aminoluciferin luminescence, 60 min; inhibition, % at 12.5 µM; actives 60% (n = 6,200); AID 488918;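 active means mean inhibition above about 50%, limit read from the data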;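 further: plate controls were enzyme with DMSO for no effect and wells without caspase-3 for full effect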
Target sequence (P42574 28-227 limits assumed): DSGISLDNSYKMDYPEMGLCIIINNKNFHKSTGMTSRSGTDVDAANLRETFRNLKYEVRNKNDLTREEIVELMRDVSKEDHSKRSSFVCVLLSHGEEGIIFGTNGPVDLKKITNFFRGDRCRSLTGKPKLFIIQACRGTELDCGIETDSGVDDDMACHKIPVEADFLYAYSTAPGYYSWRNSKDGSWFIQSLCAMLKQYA
SENP luc ctr: interferes with luciferase luminescence in SENP counter-screen; inhibition, % at 12.5 µM; Pre-incubated SENP8/Z-RLRGG-aminoluciferin, luciferase luminescence interference; actives 39% (n = 6,200); shares compounds with SENP7 inh; AID 488919;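 active means mean inhibition above about 50% when retested at one dose, limit read from the data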;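 further: plate controls were DMSO wells with completed reaction for no effect and substrate without enzyme for full effect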
Active calls of the source: *; . = not tested or not shown.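 How the source made its calls, unless noted: active means mean inhibition above about 50% in the one-dose retest (limit read from the data); inactive means the rest.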

SMILES	SENP8 block-1	SENP8 block-2	SENP6 inh	SENP1 FRET inh	SENP7 inh	Platelet DG rel	SENP8 confirm	SENP6 confirm	SENP7 conf	Casp3 select	SENP luc ctr
N/C(=N\OC(=O)Nc1ccc(Cl)cc1)c1ncc(C(F)(F)F)cc1Cl	-5	20	-22	1	5	-1	.	.	.	.	.
O=C(Nc1cccc(Cl)c1)Nc1ccccc1C(=O)O	97*	-217	99*	5	100*	75*	98*	101*	104*	99*	100*
O=C(Nc1ccc(N2CCOCC2)cc1)c1nc2ccccc2s1	75*	37	95*	7	98*	88*	-23	12	26	17	45
O=Cc1ccc(OCc2ccc3c(c2)OCO3)cc1	62*	32	77*	-1	71*	10	73*	73*	92*	81*	83*
CCCn1c(O)c(N=Nc2ccc3ccccc3n2)c2ccccc21	85*	25	95*	17	93*	4	42	57*	61*	70*	0
CN(C)c1ccc(C(=O)OCC(=O)N2CCOCC2)cc1	-8	3	-9	0	6	-4	.	.	.	.	.
CC(=O)N(C1=C(O)c2ccccc2C(=O)C1=O)C1CCCCC1	5	19	3	-3	8	3	.	.	.	.	.
O=S(=O)(O)c1cccc(N=Nc2c(O)ccc3ccccc23)c1	94*	24	99*	13	92*	17	98*	99*	102*	97*	96*
O=C(Nc1cccc(Cl)c1)c1ccc(OC(=S)N2CCOCC2)cc1	3	10	33	-1	79*	5	21	10	78*	47	1
Cc1ccc(NC(=O)CSc2nc(=O)n(CCCN3CCOCC3)c3c2CCCC3)cc1F	5	4	0	3	1	-1	.	.	.	.	.
O=C1CC(/C=C/c2ccccc2)=Nc2ccccc2N1	47	-46	67*	-24	50	3	46	44	56*	33	6
O/C(=C\c1nc2ccccc2[nH]1)c1cccs1	33	-99	61*	-15	20	1	40	74*	66*	38	46
O=c1cc(-c2ccc(O)cc2)oc2cc(O)cc(O)c12	54*	14	70*	-5	29	-5	52*	51*	75*	40	62*
CC(C)CCNC(=O)C(c1ccncc1)N(CC1CCCO1)C(=O)Cn1nnc(-c2ccc(F)cc2)n1 (stereo not given)	-13	16	-12	2	-4	-1	.	.	.	.	.
CN(C)C(=S)Nc1nc2ccccc2s1	.	10	.	2	.	6	.	.	.	.	.
CC(C)[C@H]1C(=O)Nc2ccccc2N1C(=O)N[C@@H](Cc1ccccc1)C(=O)N[C@H](Cc1ccccc1)C(=O)O	-2	29	-14	1	3	0	.	.	.	.	.
CN1CCN(c2ccc(NC(=O)c3cccc(OCc4ccccc4)c3)cc2)CC1	21	28	59*	0	29	-16	23	11	23	15	4
CC(C)Oc1ccc2c(=O)c(-c3ccccc3)coc2c1	61*	1	68*	2	71*	11	7	25	52*	36	13
CCCc1[nH]nc2c1C(C1CCCCC1)C(C#N)=C(N)O2 (stereo not given)	-1	14	1	-2	1	-17	.	.	.	.	.
COc1ccc(-c2cnc3ccccc3n2)cc1NC(=O)CNC(=O)c1ccccc1	7	-437	2	-10	3	-24	.	.	.	.	.
Cc1cccnc1Nc1nc(-c2ccc(O)cc2)cs1	96*	13	93*	0	94*	37	96*	98*	102*	89*	97*
Cc1ccnc(NC(=O)c2ccc(C(=O)c3ccccc3)cc2)c1	73*	-1	80*	3	70*	20	72*	69*	93*	85*	78*
Cc1nn(Cc2ccccc2)c(C)c1C(=O)N1CCN(CC(=O)Nc2ccc(F)cc2)CC1	0	13	-3	1	53*	.	-12	-6	-6	-2	-7
Cc1cccc(NC(=O)CSc2nnc(CNC(=O)c3ccco3)o2)c1C	-2	7	5	0	4	0	.	.	.	.	.
O=C(NNS(=O)(=O)c1ccccc1[N+](=O)[O-])c1ccc(O)cc1	0	18	4	5	3	-5	.	.	.	.	.
SMILES	SENP8 block-1	SENP8 block-2	SENP6 inh	SENP1 FRET inh	SENP7 inh	Platelet DG rel	SENP8 confirm	SENP6 confirm	SENP7 conf	Casp3 select	SENP luc ctr
CCOC(=O)C1=C(c2ccccc2)NC(=O)NC1c1cc(OC)c(OC)c(OC)c1 (stereo not given)	-22	-2	-12	-1	-7	.	.	.	.	.	.
CCCNC(=O)C1CC(=O)N(c2ccc(OCc3ccc(F)cc3)cc2)C1 (stereo not given)	87*	6	87*	1	88*	17	44	56*	71*	94*	15
O=C(CSc1nc2ncccc2[nH]1)Nc1c(F)cc(F)cc1Br	4	-2	5	1	-3	-10	.	.	.	.	.
Cc1cc(NC(=O)c2cccc(S(=O)(=O)N3CC(c4ccccc4)CC3=O)c2)no1 (stereo not given)	-11	2	-17	2	6	3	.	.	.	.	.
Cc1oc(-c2ccccc2)cc1C(=O)Nc1ccccc1	1	24	6	2	5	-3	.	.	.	.	.
CC(=O)Oc1ccc(C(=O)NCCc2ccccc2)cc1	10	0	34	2	36	4	.	.	.	.	.
CN(C)c1cccc(C(=O)Nc2nc3ccccc3[nH]2)c1	37	-193	33	-2	65*	11	41	44	81*	73*	43
Cc1ccc2nc(NC(=S)NC(=O)c3ccco3)sc2c1	.	-7	.	-8	.	0	.	.	.	.	.
COc1cc2sc(NC(=O)c3ccco3)nc2cc1Cl	18	-295	-31	-1	3	11	.	.	.	.	.
CCn1nc([N+](=O)[O-])c(C(C#N)c2nc3cc(C(F)(F)F)ccc3s2)c(Cl)c1=O (stereo not given)	15	24	21	-9	10	2	.	.	.	.	.
Cc1cccc(C(=O)N(Cc2cccs2)C2CCS(=O)(=O)C2)c1 (stereo not given)	3	16	-4	0	1	2	.	.	.	.	.
Cc1ccc(C)c(NC(=O)c2cc(-c3cc(C)ccc3O)n[nH]2)c1	22	12	32	2	66*	6	28	29	82*	43	38
CCc1ccc(-n2nc3cc(C)c(N)cc3n2)cc1	49	-434	69*	-46	-16	5	73*	76*	97*	69*	30
O=C(c1cc(-c2ccc(Br)cc2)on1)N1CCOCC1	27	16	53*	1	34	0	25	46	21	35	2

Screening data as filed in PubChem BioAssay.
